Results: ChEMBL document CHEMBL5653631, “A Potent and Selective ULK1 Inhibitor Suppresses Autophagy and Sensitizes Cancer Cells to Nutrient Stress” (iScience, 2018)

Key:
[1] = biological target: Casein kinase II subunit alpha' (Homo sapiens) (UniProt P19784); assay: Inhibition of human recombinant CK2a2 at 40 nM in presence of ATP by radiometric assay relative to control
[2] = biological target: T1, Serine/threonine-protein kinase Nek2 (Homo sapiens) (UniProt P51955); assay: Inhibition of human recombinant NEK2 at 40 nM in presence of ATP by radiometric assay relative to control
T1 sequence (whole entry): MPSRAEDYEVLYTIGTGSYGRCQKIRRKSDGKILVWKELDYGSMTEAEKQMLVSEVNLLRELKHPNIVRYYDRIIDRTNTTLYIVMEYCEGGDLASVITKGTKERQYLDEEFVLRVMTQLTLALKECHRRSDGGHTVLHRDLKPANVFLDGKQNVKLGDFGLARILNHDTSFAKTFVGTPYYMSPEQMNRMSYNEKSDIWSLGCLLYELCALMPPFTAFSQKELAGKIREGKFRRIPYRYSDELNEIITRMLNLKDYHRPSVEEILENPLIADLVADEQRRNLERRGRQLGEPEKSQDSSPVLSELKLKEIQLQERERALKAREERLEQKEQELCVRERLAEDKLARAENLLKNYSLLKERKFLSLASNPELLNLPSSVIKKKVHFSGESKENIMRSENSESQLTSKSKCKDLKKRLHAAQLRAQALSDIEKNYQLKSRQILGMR

[3] = biological target: Calcium/calmodulin-dependent protein kinase type II subunit delta (Homo sapiens) (UniProt Q13557); assay: Inhibition of human recombinant CaMK2d at 40 nM related to control ULK1
Calcium/calmodulin-dependent protein kinase type II subunit delta (Homo sapiens), sequence (Q13557 whole entry): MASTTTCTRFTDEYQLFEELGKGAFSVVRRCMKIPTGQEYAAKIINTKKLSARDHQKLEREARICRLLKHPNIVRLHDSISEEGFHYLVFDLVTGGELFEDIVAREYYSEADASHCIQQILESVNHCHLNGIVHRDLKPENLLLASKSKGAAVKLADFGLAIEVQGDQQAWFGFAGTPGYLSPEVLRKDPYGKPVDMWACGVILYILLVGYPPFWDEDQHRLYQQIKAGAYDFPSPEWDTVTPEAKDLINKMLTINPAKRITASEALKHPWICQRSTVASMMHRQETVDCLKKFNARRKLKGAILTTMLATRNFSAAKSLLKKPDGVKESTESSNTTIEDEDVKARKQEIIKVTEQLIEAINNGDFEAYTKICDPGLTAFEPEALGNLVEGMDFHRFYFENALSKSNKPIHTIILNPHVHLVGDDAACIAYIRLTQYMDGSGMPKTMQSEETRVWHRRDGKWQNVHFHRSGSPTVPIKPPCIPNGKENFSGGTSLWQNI

[4] = biological target: MAP kinase-activated protein kinase 2 (Homo sapiens) (UniProt P49137); assay: Inhibition of human recombinant MAPKAPK2 at 500 nM in presence of ATP by radiometric assay relative to control
MAP kinase-activated protein kinase 2 (Homo sapiens), sequence (P49137 whole entry, looked up): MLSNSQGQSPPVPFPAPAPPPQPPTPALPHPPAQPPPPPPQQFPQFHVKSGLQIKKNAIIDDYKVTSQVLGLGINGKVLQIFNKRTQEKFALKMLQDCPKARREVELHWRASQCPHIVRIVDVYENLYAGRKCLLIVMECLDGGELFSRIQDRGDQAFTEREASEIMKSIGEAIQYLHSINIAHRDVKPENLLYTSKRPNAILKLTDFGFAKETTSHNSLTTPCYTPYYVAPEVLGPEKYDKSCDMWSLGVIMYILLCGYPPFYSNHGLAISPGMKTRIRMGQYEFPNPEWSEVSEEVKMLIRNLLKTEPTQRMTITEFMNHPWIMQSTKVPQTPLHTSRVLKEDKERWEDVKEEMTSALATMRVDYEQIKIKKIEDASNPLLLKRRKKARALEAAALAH

[5] = biological target: T2, Serine/threonine-protein kinase ICK (Homo sapiens) (UniProt Q9UPZ9); assay: Inhibition of human recombinant ICK at 500 nM related to control ULK1
T2 sequence (whole entry): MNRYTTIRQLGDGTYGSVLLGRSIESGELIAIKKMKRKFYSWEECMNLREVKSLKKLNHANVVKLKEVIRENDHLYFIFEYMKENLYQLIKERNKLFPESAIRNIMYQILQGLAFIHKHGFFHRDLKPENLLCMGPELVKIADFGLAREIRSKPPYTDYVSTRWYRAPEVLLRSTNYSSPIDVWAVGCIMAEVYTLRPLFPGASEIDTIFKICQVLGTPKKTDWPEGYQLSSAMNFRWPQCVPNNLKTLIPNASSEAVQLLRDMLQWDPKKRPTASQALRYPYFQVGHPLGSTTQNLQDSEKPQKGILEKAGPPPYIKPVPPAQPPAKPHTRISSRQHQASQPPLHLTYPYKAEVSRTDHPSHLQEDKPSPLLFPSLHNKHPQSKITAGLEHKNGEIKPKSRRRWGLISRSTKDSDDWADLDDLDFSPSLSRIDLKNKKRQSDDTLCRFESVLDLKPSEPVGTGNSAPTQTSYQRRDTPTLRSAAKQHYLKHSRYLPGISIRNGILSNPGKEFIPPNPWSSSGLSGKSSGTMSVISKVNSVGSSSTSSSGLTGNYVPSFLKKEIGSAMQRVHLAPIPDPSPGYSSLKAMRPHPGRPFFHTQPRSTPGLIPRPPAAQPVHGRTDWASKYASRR

[6] = biological target: SRSF protein kinase 2 (Homo sapiens) (UniProt P78362); assay: Inhibition of human recombinant SRPK2 at 500 nM related to control ULK1
SRSF protein kinase 2 (Homo sapiens), sequence (P78362 whole entry, looked up): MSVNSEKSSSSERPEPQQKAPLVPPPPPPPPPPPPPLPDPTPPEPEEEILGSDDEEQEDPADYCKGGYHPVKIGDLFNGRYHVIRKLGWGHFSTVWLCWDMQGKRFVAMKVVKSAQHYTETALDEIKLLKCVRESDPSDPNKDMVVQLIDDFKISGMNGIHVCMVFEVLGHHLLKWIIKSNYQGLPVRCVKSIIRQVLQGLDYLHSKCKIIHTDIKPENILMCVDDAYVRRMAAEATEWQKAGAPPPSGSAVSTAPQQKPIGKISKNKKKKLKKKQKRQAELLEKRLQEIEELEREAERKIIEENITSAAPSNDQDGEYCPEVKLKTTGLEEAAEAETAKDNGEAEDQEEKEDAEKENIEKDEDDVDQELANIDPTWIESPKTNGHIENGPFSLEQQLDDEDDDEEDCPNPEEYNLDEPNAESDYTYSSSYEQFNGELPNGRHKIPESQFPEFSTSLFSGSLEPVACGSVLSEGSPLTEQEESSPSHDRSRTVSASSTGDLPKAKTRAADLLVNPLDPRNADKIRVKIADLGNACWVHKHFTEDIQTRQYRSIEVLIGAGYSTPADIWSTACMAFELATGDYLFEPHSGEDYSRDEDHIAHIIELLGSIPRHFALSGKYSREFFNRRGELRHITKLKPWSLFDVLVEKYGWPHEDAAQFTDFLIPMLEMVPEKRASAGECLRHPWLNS

[7] = biological target: Tau-tubulin kinase 1 (Homo sapiens) (UniProt Q5TCY1); assay: Inhibition of human recombinant TTBK1 at 500 nM related to control ULK1
Tau-tubulin kinase 1 (Homo sapiens), sequence (Q5TCY1 whole entry): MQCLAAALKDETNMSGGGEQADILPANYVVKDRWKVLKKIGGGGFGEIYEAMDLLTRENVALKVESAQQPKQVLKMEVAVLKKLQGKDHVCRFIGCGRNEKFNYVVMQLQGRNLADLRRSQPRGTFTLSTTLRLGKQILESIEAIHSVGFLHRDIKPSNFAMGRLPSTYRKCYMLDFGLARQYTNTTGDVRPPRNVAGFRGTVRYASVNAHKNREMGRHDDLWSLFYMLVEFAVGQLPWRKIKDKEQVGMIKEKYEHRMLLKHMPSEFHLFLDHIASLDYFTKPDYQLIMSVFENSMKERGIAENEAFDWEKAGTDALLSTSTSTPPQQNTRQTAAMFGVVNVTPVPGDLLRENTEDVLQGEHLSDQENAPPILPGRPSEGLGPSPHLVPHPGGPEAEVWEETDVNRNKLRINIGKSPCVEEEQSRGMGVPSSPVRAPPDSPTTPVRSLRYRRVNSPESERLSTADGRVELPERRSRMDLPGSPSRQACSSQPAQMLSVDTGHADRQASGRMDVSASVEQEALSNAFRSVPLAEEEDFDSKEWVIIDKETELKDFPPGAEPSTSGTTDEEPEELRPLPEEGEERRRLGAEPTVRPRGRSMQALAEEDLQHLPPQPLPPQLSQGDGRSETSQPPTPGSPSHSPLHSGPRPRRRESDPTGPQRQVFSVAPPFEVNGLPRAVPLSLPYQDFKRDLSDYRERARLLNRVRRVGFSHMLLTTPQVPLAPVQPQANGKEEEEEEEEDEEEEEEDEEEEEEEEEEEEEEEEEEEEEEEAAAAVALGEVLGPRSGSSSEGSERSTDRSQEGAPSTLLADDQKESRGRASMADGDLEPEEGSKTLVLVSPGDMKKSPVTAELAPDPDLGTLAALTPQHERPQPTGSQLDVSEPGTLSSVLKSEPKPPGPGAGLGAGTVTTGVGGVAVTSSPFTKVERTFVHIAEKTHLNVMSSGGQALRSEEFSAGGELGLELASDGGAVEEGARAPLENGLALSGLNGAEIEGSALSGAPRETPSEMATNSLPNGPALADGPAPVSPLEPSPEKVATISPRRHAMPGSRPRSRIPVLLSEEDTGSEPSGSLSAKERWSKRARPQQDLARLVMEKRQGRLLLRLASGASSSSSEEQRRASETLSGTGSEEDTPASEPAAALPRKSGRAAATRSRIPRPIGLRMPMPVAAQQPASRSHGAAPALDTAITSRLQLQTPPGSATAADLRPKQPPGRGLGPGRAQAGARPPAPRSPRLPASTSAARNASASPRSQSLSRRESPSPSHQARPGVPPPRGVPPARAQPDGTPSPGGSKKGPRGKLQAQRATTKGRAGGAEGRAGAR

[8] = biological target: T3, Aurora kinase A (Homo sapiens) (UniProt O14965); assay: Inhibition of human recombinant AurA at 15 nM in presence of ATP by radiometric assay relative to control
T3 sequence (whole entry): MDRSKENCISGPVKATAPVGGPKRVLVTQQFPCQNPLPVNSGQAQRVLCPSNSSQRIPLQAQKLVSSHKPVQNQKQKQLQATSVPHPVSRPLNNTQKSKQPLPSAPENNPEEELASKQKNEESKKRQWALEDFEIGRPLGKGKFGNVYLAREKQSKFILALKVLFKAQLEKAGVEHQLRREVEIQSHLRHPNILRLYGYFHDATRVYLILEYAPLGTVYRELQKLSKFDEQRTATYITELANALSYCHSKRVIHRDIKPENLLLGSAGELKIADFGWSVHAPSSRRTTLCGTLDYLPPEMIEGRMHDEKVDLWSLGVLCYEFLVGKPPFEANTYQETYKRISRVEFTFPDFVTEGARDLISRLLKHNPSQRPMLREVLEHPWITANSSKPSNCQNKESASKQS
Summary of the method: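 Panel of 327 recombinant human kinases, each assayed in vitro by radiometric activity assay in duplicate at a single inhibitor concentration per compound, chosen with reference to its ULK1 inhibition. Activity remaining was expressed as percent of vehicle control, and percent inhibition was calculated as 100 minus percent activity remaining.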

[9] = biological target: Serine/threonine-protein kinase PAK 4 (Homo sapiens) (UniProt O96013); assay: Inhibition of human recombinant PAK4 at 15 nM in presence of ATP by radiometric assay relative to control
Serine/threonine-protein kinase PAK 4 (Homo sapiens), sequence (O96013 whole entry, looked up): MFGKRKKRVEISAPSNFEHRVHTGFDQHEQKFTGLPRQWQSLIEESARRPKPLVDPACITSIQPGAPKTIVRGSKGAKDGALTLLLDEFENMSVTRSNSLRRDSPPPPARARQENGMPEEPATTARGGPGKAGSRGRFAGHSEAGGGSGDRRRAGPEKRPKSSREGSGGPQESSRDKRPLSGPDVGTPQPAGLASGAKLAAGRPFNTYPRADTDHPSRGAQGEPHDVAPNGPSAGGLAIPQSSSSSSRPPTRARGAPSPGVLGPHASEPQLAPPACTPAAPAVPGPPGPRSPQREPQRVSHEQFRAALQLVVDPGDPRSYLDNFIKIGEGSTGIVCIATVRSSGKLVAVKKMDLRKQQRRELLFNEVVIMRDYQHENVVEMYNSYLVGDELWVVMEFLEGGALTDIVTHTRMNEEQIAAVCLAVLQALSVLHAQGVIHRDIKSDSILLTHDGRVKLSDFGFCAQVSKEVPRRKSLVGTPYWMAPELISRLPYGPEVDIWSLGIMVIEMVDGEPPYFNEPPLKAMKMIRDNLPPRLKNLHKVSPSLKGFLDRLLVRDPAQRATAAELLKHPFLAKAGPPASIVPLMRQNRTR

[10] = biological target: T4, Protein kinase C epsilon type (Homo sapiens) (UniProt Q02156); assay: Inhibition of human recombinant PKCe at 15 nM in presence of ATP by radiometric assay relative to control
T4 sequence (whole entry): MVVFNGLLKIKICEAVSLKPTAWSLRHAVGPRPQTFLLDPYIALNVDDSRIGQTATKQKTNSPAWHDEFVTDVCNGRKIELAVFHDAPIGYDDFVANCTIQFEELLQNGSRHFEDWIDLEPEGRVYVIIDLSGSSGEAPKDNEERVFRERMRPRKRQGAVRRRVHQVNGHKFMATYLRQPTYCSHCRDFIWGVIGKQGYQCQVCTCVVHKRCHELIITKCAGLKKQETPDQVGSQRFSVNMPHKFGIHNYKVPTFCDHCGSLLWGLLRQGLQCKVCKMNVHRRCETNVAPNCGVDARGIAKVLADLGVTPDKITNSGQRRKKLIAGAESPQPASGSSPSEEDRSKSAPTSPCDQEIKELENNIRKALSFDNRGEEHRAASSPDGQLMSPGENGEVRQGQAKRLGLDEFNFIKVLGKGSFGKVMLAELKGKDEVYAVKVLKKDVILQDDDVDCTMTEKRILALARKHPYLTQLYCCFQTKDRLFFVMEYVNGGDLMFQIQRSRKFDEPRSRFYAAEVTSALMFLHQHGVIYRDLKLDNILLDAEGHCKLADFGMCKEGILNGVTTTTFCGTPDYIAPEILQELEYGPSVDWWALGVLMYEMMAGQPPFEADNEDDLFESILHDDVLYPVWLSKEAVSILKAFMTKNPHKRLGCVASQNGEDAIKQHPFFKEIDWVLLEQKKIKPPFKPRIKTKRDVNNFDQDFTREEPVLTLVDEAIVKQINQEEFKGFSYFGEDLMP

Casein kinase II subunit alpha' (Homo sapiens), sequence (P19784 whole entry, looked up): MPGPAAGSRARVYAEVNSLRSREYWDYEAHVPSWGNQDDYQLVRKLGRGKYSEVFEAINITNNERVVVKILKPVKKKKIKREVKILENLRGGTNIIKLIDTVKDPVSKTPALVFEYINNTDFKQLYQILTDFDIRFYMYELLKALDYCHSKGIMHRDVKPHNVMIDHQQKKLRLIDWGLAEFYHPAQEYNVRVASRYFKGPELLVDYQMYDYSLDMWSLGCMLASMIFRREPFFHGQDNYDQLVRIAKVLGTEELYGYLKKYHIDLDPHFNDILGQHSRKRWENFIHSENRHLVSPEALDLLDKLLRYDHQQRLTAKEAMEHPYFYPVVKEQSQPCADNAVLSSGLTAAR

O=C(N[C@@H](C1CC1)C(F)(F)F)c1cc(-c2cnn3cc(-c4ccc(F)cc4)cnc23)cs1
inhibition [1]: 8% | inhibition [2]: 0% | fold change (FC) [3]: 0.01

CNC(=O)c1ccccc1Oc1nc(Nc2cc(OC)c(OC)c(OC)c2)ncc1Br
inhibition [4]: 0% | fold change (FC) [5]: 0.04 | fold change (FC) [6]: 0.07 | fold change (FC) [7]: 0.01

CC(C)[C@H](NC(=O)c1cc(-c2cnn3cc(-c4ccc(OCCN5CCCCC5)cc4)cnc23)cs1)C(F)(F)F
inhibition [8]: 13% | inhibition [9]: 0% | inhibition [10]: 0%
